Results as given in ChEMBL document CHEMBL1140263, “Structure-based design, synthesis, and study of potent inhibitors of beta-ketoacyl-acyl carrier protein synthase III as potential antimicrobial agents” (J Med Chem, 2005).
In brackets after ≈: the same amount, converted by molar mass.

What was measured:
[1] = target: T1, Beta-ketoacyl-[acyl-carrier-protein] synthase III (Enterococcus faecalis (strain ATCC 700802 / V583), UniProt Q820T1); experiment: Inhibitory concentration against Enterococcus faecalis beta-Ketoacyl-acyl carrier protein synthase III
T1 sequence (Q820T1 whole entry): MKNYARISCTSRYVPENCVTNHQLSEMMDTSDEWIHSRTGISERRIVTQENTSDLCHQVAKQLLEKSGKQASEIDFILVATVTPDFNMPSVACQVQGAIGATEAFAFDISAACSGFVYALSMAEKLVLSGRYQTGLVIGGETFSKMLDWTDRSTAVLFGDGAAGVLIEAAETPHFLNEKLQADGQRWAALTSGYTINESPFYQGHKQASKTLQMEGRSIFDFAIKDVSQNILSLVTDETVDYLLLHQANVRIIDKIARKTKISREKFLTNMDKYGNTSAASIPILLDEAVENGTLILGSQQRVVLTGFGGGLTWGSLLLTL
In short: (§1)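 Coupled FabD/FabH radiometric assay with His-tagged or tagless FabH expressed in E. coli BL21(DE3). The mix held 100 mM sodium phosphate pH 7.0, 2 mM DTT, 1 mM MgCl₂, 12.5 µM E. coli holo-ACP, 10 nM FabD and 3-5 nM FabH. Malonyl-CoA was added for 1 min, then acetyl-CoA plus [³H]acetyl-CoA, NADH and NADPH for 19 min. TCA-precipitated protein was counted by liquid scintillation; DMSO ≤2% final.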

Staphylococcus aureus = experiment: Minimum inhibitory concentration against Staphylococcus aureus MRSA 703; format: functional
Streptococcus pyogenes = experiment: Minimum inhibitory concentration against Streptococcus pyogenes NZ131; format: functional
Neisseria meningitidis = experiment: Minimum inhibitory concentration against Neisseria meningitides MC58 in presence of membrane permeablizing agent polymyxin B; format: functional
[2] = Minimum inhibitory concentration against Enterococcus faecalis VRE 583; format: functional, Enterococcus faecalis V583
Escherichia coli = experiment: Minimum inhibitory concentration against Escherichia coli TolC- mutant in presence of membrane permeablizing agent polymyxin B; format: functional
Streptococcus pneumoniae = experiment: Minimum inhibitory concentration against Streptococcus pneumonia ATCC 6301; format: functional
[3] = target: T2, Beta-ketoacyl-[acyl-carrier-protein] synthase III (Haemophilus influenzae (strain ATCC 51907 / DSM 11121 / KW20 / Rd), UniProt P43711); experiment: Inhibitory concentration against Haemophilus influenzae beta-Ketoacyl-acyl carrier protein synthase III; in short: as §1
T2 sequence (P43711 whole entry): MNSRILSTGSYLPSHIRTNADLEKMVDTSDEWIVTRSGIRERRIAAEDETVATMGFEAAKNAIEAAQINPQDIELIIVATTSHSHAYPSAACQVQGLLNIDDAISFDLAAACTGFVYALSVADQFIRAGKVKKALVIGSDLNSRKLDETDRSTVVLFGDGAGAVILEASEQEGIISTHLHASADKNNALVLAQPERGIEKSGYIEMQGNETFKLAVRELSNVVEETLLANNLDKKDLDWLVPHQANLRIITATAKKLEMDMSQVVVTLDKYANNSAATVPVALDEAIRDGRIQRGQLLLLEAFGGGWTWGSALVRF

[4] = target: T3, Beta-ketoacyl-[acyl-carrier-protein] synthase III (Staphylococcus aureus subsp. aureus Mu50, UniProt P68795); experiment: Inhibitory concentration against Staphylococcus aureus beta-Ketoacyl-acyl carrier protein synthase III
T3 sequence (P68795 whole entry): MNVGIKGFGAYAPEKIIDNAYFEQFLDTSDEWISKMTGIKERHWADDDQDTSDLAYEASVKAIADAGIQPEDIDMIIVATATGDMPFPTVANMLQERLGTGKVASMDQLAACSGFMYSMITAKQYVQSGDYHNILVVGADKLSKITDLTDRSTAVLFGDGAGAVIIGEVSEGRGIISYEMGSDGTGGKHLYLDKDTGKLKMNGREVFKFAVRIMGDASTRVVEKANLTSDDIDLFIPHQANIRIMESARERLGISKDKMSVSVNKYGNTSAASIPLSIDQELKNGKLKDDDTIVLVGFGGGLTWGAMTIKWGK
In short: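 Coupled FabD/FabH radiometric assay, 100 µL final, pH 7.0: 100 mM sodium phosphate, 2 mM DTT, 1 mM MgCl2, 12.5 µM E. coli holo-ACP, 10 nM FabD, 20 nM S. aureus FabH (His-tagged or tagless, expressed in E. coli BL21(DE3)). FabD started with malonyl-CoA for 1 min. Acetyl-CoA plus [3H]acetyl-CoA, NADH and NADPH then added; FabH reaction 19 min. Stopped with TCA; pellet counted by liquid scintillation. DMSO ≤2% final.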

[5] = target: T4, Beta-ketoacyl-[acyl-carrier-protein] synthase III (Streptococcus pyogenes serotype M3 (strain ATCC BAA-595 / MGAS315), UniProt P0DB00); experiment: Inhibitory concentration against Streptococcus pyogenes beta-Ketoacyl-acyl carrier protein synthase III
T4 sequence (P0DB00 whole entry): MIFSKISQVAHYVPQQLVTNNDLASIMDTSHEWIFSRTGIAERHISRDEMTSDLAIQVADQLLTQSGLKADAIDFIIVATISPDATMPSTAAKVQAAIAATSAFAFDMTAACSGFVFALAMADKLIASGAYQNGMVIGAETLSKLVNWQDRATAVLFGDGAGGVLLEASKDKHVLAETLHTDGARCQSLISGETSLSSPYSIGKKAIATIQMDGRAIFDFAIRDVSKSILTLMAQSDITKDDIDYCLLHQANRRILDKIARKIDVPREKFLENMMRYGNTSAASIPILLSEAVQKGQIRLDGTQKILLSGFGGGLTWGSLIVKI
In short: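 S. pyogenes FabH (10 nM, His-tagged or tagless, expressed in E. coli BL21(DE3)) was run in a coupled assay with 10 nM FabD, 12.5 µM holo-ACP, 100 mM sodium phosphate pH 7.0, 2 mM DTT and 1 mM MgCl₂. Malonyl-CoA was added for 1 min, then [³H]acetyl-CoA/acetyl-CoA with NADH and NADPH for 19 min. The reaction was stopped with cold TCA and the pellet read by scintillation. Inhibitor DMSO ≤2%.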

**Q.** With `O=C(Nc1ccccc1C(=O)O)c1ccc(N2CCNCC2)c(Oc2ccccc2)c1` as the compound, how does the IC50 [1] read?
**A.** 185 µM

**Q.** Which IC50 [1] does the source give for `O=C(Nc1ncccc1C(=O)O)c1cccc(Oc2ccccc2)c1` here?
**A.** > 1000 µM

**Q.** Which IC50 [1] does the source give for `CCN(CC)S(=O)(=O)c1cc(C(=O)Nc2ccccc2C(=O)O)ccc1N1CCCCC1` here?
**A.** 2.2 µM

**Q.** For `CN1CCN(c2ccc(C(=O)Nc3ccccc3C(=O)O)cc2Oc2ccccc2)CC1`, which IC50 [1] is on record?
**A.** 25 µM

**Q.** With `O=C(Nc1ccccc1C(=O)O)c1ccc(-c2cccnc2)c(Oc2ccccc2)c1` as the compound, how does the IC50 [1] read?
**A.** 0.11 µM

**Q.** With `Cc1ccc(-c2ccc(C(=O)Nc3ccccc3C(=O)O)cc2Oc2ccccc2)cc1` as the compound, how does the IC50 [1] read?
**A.** 0.16 µM

**Q.** Which IC50 [1] does the source give for `CCN(CC)S(=O)(=O)c1cc(C(=O)Nc2ccccc2C(=O)O)ccc1OCC1CCCC1` here?
**A.** 2.1 µM

**Q.** With `Cc1cc(-c2ccc(C(=O)Nc3ccccc3C(=O)O)cc2Oc2ccccc2)ccc1Cl` as the compound, how does the MIC (Staphylococcus aureus) read?
**A.** 5.6 µg/mL (≈ 12.2 µM)

**Q.** What about the MIC (Streptococcus pyogenes) of the same compound?
**A.** 1.4 µg/mL (≈ 3.06 µM)

**Q.** And the IC50 [1]?
**A.** 0.25 µM

**Q.** What about the MIC (Neisseria meningitidis) of the same compound?
**A.** 0.7 µg/mL

**Q.** What about the MIC [2] of the same compound?
**A.** 5.6 µg/mL (≈ 12.2 µM)

**Q.** And the MIC (Escherichia coli)?
**A.** 0.7 µg/mL

**Q.** What about the MIC (Streptococcus pneumoniae) of the same compound?
**A.** 2.8 µg/mL (≈ 6.11 µM)

**Q.** Which results are given for `O=C(Nc1cccc(O)c1C(=O)O)c1ccc(-c2ccccc2)c(Oc2ccccc2)c1`?
**A.** IC50 [3]: 2.4 µM; MIC (Staphylococcus aureus): 22 µg/mL (≈ 51.7 µM); IC50 [4]: 3.8 µM; MIC (Streptococcus pyogenes): 5.6 µg/mL (≈ 13.2 µM); IC50 [1]: 0.004 µM; MIC (Neisseria meningitidis): 1.4 µg/mL; IC50 [5]: 0.004 µM; MIC [2]: > 45 µg/mL; MIC (Escherichia coli): 1.4 µg/mL; MIC (Streptococcus pneumoniae): 22 µg/mL (≈ 51.7 µM)

**Q.** With `CCN(CC)S(=O)(=O)c1cc(C(=O)Nc2ccccc2C(=O)O)ccc1Oc1ccccc1` as the compound, how does the IC50 [1] read?
**A.** 6.1 µM

**Q.** For `O=C(Nc1ccccc1C(=O)O)c1ccc(-c2ccccc2)c(Oc2ccccc2)c1`, which IC50 [3] is on record?
**A.** > 100 µM

**Q.** What about the MIC (Staphylococcus aureus) of the same compound?
**A.** 11.3 µg/mL (≈ 27.6 µM)

**Q.** What about the IC50 [4] of the same compound?
**A.** 10 µM

**Q.** And the IC50 [1]?
**A.** 0.056 µM

**Q.** What about the MIC (Neisseria meningitidis) of the same compound?
**A.** 1.4 µg/mL

**Q.** What about the IC50 [5] of the same compound?
**A.** 0.05 µM

**Q.** And the MIC [2]?
**A.** 22 µg/mL (≈ 53.7 µM)

**Q.** And the MIC (Escherichia coli)?
**A.** 1.4 µg/mL

**Q.** What about the MIC (Streptococcus pneumoniae) of the same compound?
**A.** 1.4 µg/mL (≈ 3.42 µM)

**Q.** Which IC50 [1] does the source give for `O=C(Nc1ccccc1C(=O)O)c1cccc(Oc2ccc(F)cc2)c1` here?
**A.** 5 µM

**Q.** With `O=C(O)c1cccc(Oc2cccc(C(=O)Nc3ccccc3C(=O)O)c2)c1` as the compound, how does the IC50 [1] read?
**A.** 3.7 µM

**Q.** Which IC50 [1] does the source give for `O=C(Nc1ccccc1C(=O)O)c1ccc(Br)c(Oc2ccccc2)c1` here?
**A.** 1.1 µM

**Q.** For `CCOc1ccc(-c2ccc(C(=O)Nc3ccccc3C(=O)O)cc2Oc2ccccc2)cc1`, which IC50 [1] is on record?
**A.** 0.22 µM

**Q.** For `CCN(CC)S(=O)(=O)c1cc(C(=O)Nc2ccccc2C(=O)O)ccc1-c1ccccc1`, which IC50 [1] is on record?
**A.** 1.6 µM

**Q.** With `O=C(O)c1ccc(Oc2cccc(C(=O)Nc3ccccc3C(=O)O)c2)cc1` as the compound, how does the IC50 [1] read?
**A.** 4.4 µM

**Q.** For `CCN(CC)S(=O)(=O)c1cc(C(=O)Nc2ccccc2C(=O)O)ccc1F`, which IC50 [1] is on record?
**A.** 8.4 µM

**Q.** Which MIC (Staphylococcus aureus) does the source give for `O=C(Nc1ccccc1C(=O)O)c1ccc(-c2ccc(F)cc2F)c(Oc2ccccc2)c1` here?
**A.** 5.6 µg/mL (≈ 12.6 µM)

**Q.** And the MIC (Streptococcus pyogenes)?
**A.** 2.8 µg/mL (≈ 6.29 µM)

**Q.** What about the IC50 [1] of the same compound?
**A.** 0.16 µM

**Q.** What about the MIC (Neisseria meningitidis) of the same compound?
**A.** 0.36 µg/mL

**Q.** What about the MIC [2] of the same compound?
**A.** 11.3 µg/mL (≈ 25.4 µM)

**Q.** And the MIC (Escherichia coli)?
**A.** 0.7 µg/mL

**Q.** And the MIC (Streptococcus pneumoniae)?
**A.** 2.8 µg/mL (≈ 6.29 µM)

**Q.** With `CCN(CC)S(=O)(=O)c1cc(C(=O)Nc2ccccc2C(=O)O)ccc1Br` as the compound, how does the IC50 [1] read?
**A.** 1.6 µM

**Q.** With `CC1CN(c2ccc(C(=O)Nc3ccccc3C(=O)O)cc2Oc2ccccc2)CC(C)N1` (configuration not stated) as the compound, how does the IC50 [1] read?
**A.** 38 µM

**Q.** Which IC50 [1] does the source give for `O=C(Nc1ccccc1C(=O)O)c1ccc(-c2cccc(OC(F)(F)F)c2)c(Oc2ccccc2)c1` here?
**A.** 0.47 µM

**Q.** Which IC50 [1] does the source give for `O=C(Nc1ccccc1C(=O)O)c1ccc(F)c(Oc2ccccc2)c1` here?
**A.** 3.8 µM
